Test results as given in article PMC10100219 (Chemistry (Weinheim an Der Bergstrasse, Germany), 2022).
Substitutions are numbered along the chain they refer to.

Legend:
Assay in all cases: UV-Vis titration, Soret spin-state shift
Type in all cases: binding
CYP199A4 [1] = target: T1, CYP199A4 (Rhodopseudomonas palustris, UniProt Q2IU02, T253A)
T1 sequence (Q2IU02 1-410 T253A): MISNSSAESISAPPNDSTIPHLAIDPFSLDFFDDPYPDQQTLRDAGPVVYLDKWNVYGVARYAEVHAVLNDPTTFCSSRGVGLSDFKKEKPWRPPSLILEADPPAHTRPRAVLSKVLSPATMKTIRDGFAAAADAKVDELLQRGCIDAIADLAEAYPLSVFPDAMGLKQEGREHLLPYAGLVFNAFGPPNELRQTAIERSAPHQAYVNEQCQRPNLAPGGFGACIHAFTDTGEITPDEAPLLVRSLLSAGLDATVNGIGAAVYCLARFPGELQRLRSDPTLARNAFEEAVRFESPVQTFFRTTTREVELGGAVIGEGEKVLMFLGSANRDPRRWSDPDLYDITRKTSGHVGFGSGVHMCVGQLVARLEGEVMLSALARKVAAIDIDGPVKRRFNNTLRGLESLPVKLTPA
Summary of the method: (§1)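 CYP199A4 mutants (D251N, T252A) from Rhodopseudomonas palustris HaA2 were titrated with para-substituted benzoic acid test compounds, with UV-Vis monitoring to obtain Kd. Spectra were recorded from 700 to 250 nm at 600 nm min⁻¹, and repeated at 60 nm min⁻¹ to verify small Soret shifts. P450 concentration came from pyridine hemochromogen extinction coefficients: D251N 123±1, T252A 120±4 mM⁻¹ cm⁻¹.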

CYP199A4 [2] = target: T2, CYP199A4 (Rhodopseudomonas palustris, UniProt Q2IU02)
T2 sequence (Q2IU02 1-410): T1 sequence (Q2IU02 1-410 T253A) with A253T

CYP199A4 [3] = target: T3, CYP199A4 (Rhodopseudomonas palustris, UniProt Q2IU02, D252N)
T3 sequence (Q2IU02 1-410 D252N): T1 sequence (Q2IU02 1-410 T253A) with D252N, A253T
Summary of the method: as §1

CCSc1ccc(C(=O)O)cc1 [4‐ethylthiobenzoic acid]
Kd (CYP199A4 [1]): 250 ± 50 nM
Kd (CYP199A4 [2]): 990 ± 50 nM

CSc1ccc(C(=O)O)cc1 [4‐methylthiobenzoic acid]
Kd (CYP199A4 [1]): 1400 ± 100 nM
Kd (CYP199A4 [2]): 2300 ± 300 nM
Kd (CYP199A4 [3]): 830 ± 80 nM
